Among the data in ChEMBL document CHEMBL2417428, “Cytotoxic psammaplysin analogues from a Suberea sp. marine sponge and the role of the spirooxepinisoxazoline in their activity” (2013) are GI50 values, retold here.

Broadly, the GI50 is the concentration that inhibits growth by half. Lower therefore signals more potent growth inhibition.

Where only a bound is given, the exact number is not on record here.

Format in all cases: functional
For one test, the system named is PC-3. Briefly: Cytotoxicity against human PC3 cells after 48 hrs by sulforhodamine B assay. Conditions: PC-3, 48 h. A digest of the protocol: (§1)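 Cells seeded in 96-well plates with test compounds or doxorubicin control and incubated 48 h. Fixed with 50% trichloroacetic acid, stained with 0.4% sulforhodamine B in 1% acetic acid, and washed with 1% acetic acid. Bound dye was extracted with 10 mM Tris base (pH 10.5) and absorbance read at 540 nm for growth inhibition.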
A general note: Sulforhodamine B stains cellular protein and so reports cell mass.

In another test the test system is MDA-MB-231. In words: Cytotoxicity against human MDA-MB-231 cells after 48 hrs by sulforhodamine B assay. The note with it: MDA-MB-231, 48 h. A digest of the protocol: as §1
In the next test the test system is NUGC-3. Briefly: Cytotoxicity against human NUGC3 cells after 48 hrs by sulforhodamine B assay. Conditions: NUGC-3, 48 h. A digest of the protocol: as §1
The subject of the next test is ACHN. In words: Cytotoxicity against human ACHN cells after 48 hrs by sulforhodamine B assay. A digest of the protocol:
as §1

The subject of a further test is NCI-H23. In words: Cytotoxicity against human NCI-H23 cells after 48 hrs by sulforhodamine B assay. Conditions: NCI-H23, 48 h. A digest of the protocol:
as §1

The next test concerns HCT-15. In words: Cytotoxicity against human HCT15 cells after 48 hrs by sulforhodamine B assay. Conditions: HCT-15, 48 h. A digest of the protocol: as §1

As for `COc1cccc2c1C(=O)c1c(O)c3c(c(O)c1C2=O)C[C@@](O)(C(=O)CO)C[C@@H]3O[C@H]1C[C@H](N)[C@H](O)[C@H](C)O1` [DOXORUBICIN], the GI50 in the test with PC-3 turned out to be 0.52 µM; in the test with MDA-MB-231 it was 1.8 µM; in the test on NUGC-3, 0.51 µM; in the test with ACHN, 2 µM; in the test with NCI-H23, 1.9 µM; with HCT-15 it was 1.4 µM.

Take `COC1=C(Br)C[C@@]2(OC=C1Br)ON=C(C(=O)NCCCOc1c(Br)cc(CCN)cc1Br)[C@H]2O` (relative stereo): the GI50 with PC-3 amounted to 6.9 µM; in the test on MDA-MB-231 it was 4.3 µM; in the test with NUGC-3, 3.8 µM; in the test with ACHN it was 5.1 µM; in the test with NCI-H23, 12.4 µM; with HCT-15, 3.9 µM.

Take `COC1=C(Br)C[C@]2(OC=C1Br)ON=C(C(=O)NCCCOc1c(Br)cc(C(O)CN/C=C3/C(=O)CC(Cl)C3=O)cc1Br)[C@@H]2O` (mixture of isomers) [19-HYDROXYPSAMMAPLYSINE X]: the GI50 was found to be 2.1 µM with PC-3; 0.8 µM with MDA-MB-231; 4 µM with NUGC-3; 2.5 µM in the test on ACHN; 3.5 µM in the test with NCI-H23; 3.5 µM in the test on HCT-15.

As to `COC1=C(Br)C[C@@]2(OC=C1Br)ON=C(C(=O)NCCCOc1c(Br)cc(CCNC=C3C(=O)C=CC3=O)cc1Br)[C@H]2O`, the GI50 in the test with PC-3 is 3.7 µM; with MDA-MB-231 it was 3.9 µM; in the test on NUGC-3 it was 4 µM; in the test on ACHN it was 10.3 µM; in the test on NCI-H23 it was 7 µM; in the test on HCT-15 it was 7.4 µM.

Take `COC1=C(Br)C[C@]2(OC=C1Br)ON=C(C(=O)NCCCOc1c(Br)cc(CCN/C=C3/C(=O)CC(Cl)C3=O)cc1Br)[C@@H]2O` (mixture of isomers): the GI50 in the test with PC-3 was 2.3 µM; with MDA-MB-231, 1.2 µM; in the test with NUGC-3, 3.5 µM; in the test with ACHN, 3.3 µM; in the test on NCI-H23 it was 6.4 µM; with HCT-15, 3.3 µM.

`N#CC(=O)NCCCOc1c(Br)cc(C(O)CN)cc1Br` (configuration not stated): the GI50 in the test on PC-3, with MDA-MB-231, in the test on NUGC-3, in the test on ACHN, in the test with NCI-H23 and in the test on HCT-15 was more than 70 µM throughout.

In the case of `COC1=C(Br)C[C@@]2(OC=C1Br)ON=C(C(=O)NCCCOc1c(Br)cc(C(O)CNC=C3C(=O)C=CC3=O)cc1Br)[C@H]2O` (some centres not stated) [19-HYDROXYPSAMMAPLYSINE E], the concentration for 50% growth inhibition (GI50) in the test on PC-3 is 1.4 µM; in the test on MDA-MB-231, 0.51 µM; with NUGC-3, 2.3 µM; with ACHN, 2.3 µM; in the test with NCI-H23, 3.6 µM; with HCT-15, 3.8 µM.

For the compound `COC1=C(Br)C[C@@]2(OC=C1Br)ON=C(C(=O)NCCCOc1c(Br)cc(C(O)CNC(=O)CCCCCCCCCCCC(C)C)cc1Br)[C@H]2O` (some centres not stated), the GI50 in the test on PC-3 stood at 25 µM; in the test on MDA-MB-231 it was 21 µM; in the test with NUGC-3, 26 µM; in the test on ACHN it was 27 µM; in the test with NCI-H23 it was 27 µM; in the test with HCT-15, 24 µM.

`COC1=C(Br)C[C@@]2(OC=C1Br)ON=C(C(=O)NCCCOc1c(Br)cc(C(O)CN)cc1Br)[C@H]2O` (relative stereo): the GI50 with PC-3 was found to be 2.7 µM; in the test on MDA-MB-231, 0.53 µM; in the test on NUGC-3, 2.5 µM; with ACHN it was 1.6 µM; in the test on NCI-H23, 3.7 µM; in the test with HCT-15 it was 4 µM.

For `N#CC(=O)NCCCOc1c(Br)cc(CCN)cc1Br` [CERATINAMINE], the GI50 in the test with PC-3, in the test on MDA-MB-231, in the test on NUGC-3, with ACHN, in the test on NCI-H23 and in the test on HCT-15 was more than 70 µM in each case.

Turning to `NCCCOc1c(Br)cc(C(O)CN)cc1Br` (configuration not stated) [HYDROXYMOLOKA'IAMINE], the GI50 with PC-3, in the test with MDA-MB-231, with NUGC-3, in the test on ACHN, in the test with NCI-H23 and with HCT-15 was more than 70 µM throughout.

Turning to `NCCCOc1c(Br)cc(CCN)cc1Br` [MOLOKA'IAMINE], the GI50 in the test with PC-3, in the test with MDA-MB-231, with NUGC-3, in the test on ACHN, in the test with NCI-H23 and in the test on HCT-15 was more than 70 µM in each case.
